Data reported in ChEMBL document CHEMBL3352339, “Implications of N-capped urea/thiourea and C-capped 3-(1-piperazinyl)-1,2-benzisothiazole with bridging Gly-Val/Phe-Gly-Val-Pro as therapeutic targets” (Eur J Med Chem, 2014).
Values after ≈ are worked out from the molar mass of the structure shown. Starred links: 1 amine or outer side, 2 acyl side, 3 side chain; linkers in the order of their positions; H or OH if unused. Residues, ends and D or L forms follow the SMILES beside them. *: point of attachment. Thiocarbamoyl(N-2-FPh) = Fc1ccccc1NC(=S)*; X1 = c1ccc2c(N3CCN(*)CC3)nsc2c1; NH(2-F-phenyl) = Fc1ccccc1N*; X2 = Fc1ccc(NC(=S)*)cc1; CO = O=C([*:1])[*:2]

How the values were obtained:
Fusarium verticillioides [1] = assay: Antifungal activity against Fusarium moniliforme incubated for 48 to 72 hrs by agar microdilution method; assay type: functional
Procedure, shortened: (§1)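 MIC by microdilution against the fungal strain, limited to compounds showing significant zones in the diffusion assay. Bavistin was used as the reference.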

Fusarium oxysporum [2] = assay: Antifungal activity against Fusarium oxysporum at 50 ug/mL incubated for 3 days by agar well diffusion method; assay type: functional; details: 72 h, read-out: IZ
Procedure, shortened: (§2)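 Fungal growth inhibition measured by agar well diffusion, with bavistin as the reference. Records the mean inhibition-zone diameter (mm) around each well.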

Aspergillus niger [3] = assay: Antifungal activity against Aspergillus niger incubated for 48 to 72 hrs by agar microdilution method; assay type: functional; procedure, shortened: as §1
Aspergillus flavus [4] = assay: Antifungal activity against Aspergillus flavus at 50 ug/mL incubated for 3 days by agar well diffusion method; assay type: functional; details: 72 h, read-out: IZ; procedure, shortened: as §2
Staphylococcus [5] = assay: Antibacterial activity against Coagulase positive Staphylococcus at 50 ug/mL incubated for 24 hrs by agar well diffusion method; assay type: functional; details: read-out: IZ
Procedure, shortened: (§3)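 Agar well diffusion against the bacterial isolate, with streptomycin as the reference drug. Read-out is the average diameter (mm) of the growth-inhibition zone around the well.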

Fusarium verticillioides [6] = assay: Antifungal activity against Fusarium moniliforme at 50 ug/mL incubated for 3 days by agar well diffusion method; assay type: functional; details: 72 h, read-out: IZ; procedure, shortened: as §2
Xanthomonas oryzae [7] = assay: Antibacterial activity against Xanthomonas oryzae at 50 ug/mL incubated for 24 hrs by agar well diffusion method; assay type: functional; details: read-out: IZ
[8] = Inhibition of sheep stomach parietal cells gastric H+/K+-ATPase activity assessed as reduction in inorganic phosphorus production by Fiske Subbarow's method; assay type: tissue-based, Ovis aries; details: read-out: IC50
Procedure, shortened: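 Inhibition of purified H+/K+-ATPase, with omeprazole as the reference. IC50 is the mean of triplicate runs.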

Aspergillus flavus [9] = assay: Antifungal activity against Aspergillus flavus incubated for 48 to 72 hrs by agar microdilution method; assay type: functional; procedure, shortened: as §1
Urease = Urease (Canavalia ensiformis, UniProt P07374); assay: Inhibition of jack bean urease assessed as reduction in ammonia production incubated at 30 degC for 15 mins by indophenol method
Procedure, shortened: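 Inhibition of jack bean urease, with thiourea as the reference standard. IC50 values are the average of triplicate runs.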

Aspergillus niger [10] = assay: Antifungal activity against Aspergillus niger at 50 ug/mL incubated for 3 days by agar well diffusion method; assay type: functional; details: 72 h, read-out: IZ; procedure, shortened: as §2
Escherichia coli [11] = assay: Antibacterial activity against Escherichia coli at 50 ug/mL incubated for 24 hrs by agar well diffusion method; assay type: functional; details: read-out: IZ; procedure, shortened: as §3
Staphylococcus [12] = assay: Antibacterial activity against Coagulase positive Staphylococcus incubated for 24 hrs by agar microdilution method; assay type: functional
Fusarium oxysporum [13] = assay: Antifungal activity against Fusarium oxysporum incubated for 48 to 72 hrs by agar microdilution method; assay type: functional; procedure, shortened: as §1
Klebsiella pneumoniae = assay: Antibacterial activity against Klebsiella pneumoniae incubated for 24 hrs by agar microdilution method; assay type: functional
Xanthomonas oryzae [14] = assay: Antibacterial activity against Xanthomonas oryzae incubated for 24 hrs by agar microdilution method; assay type: functional
Escherichia coli [15] = assay: Antibacterial activity against Escherichia coli incubated for 24 hrs by agar microdilution method; assay type: functional
[16] = Antiglycation activity using bovine serum albumin incubated at 37 degC for 7 days by spectrofluorimetry; assay type: physicochemical
Procedure, shortened: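 Glycation of bovine serum albumin, with rutin as the reference standard. IC50 values are averages of triplicate runs.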

Sequence of Urease (P07374 whole entry): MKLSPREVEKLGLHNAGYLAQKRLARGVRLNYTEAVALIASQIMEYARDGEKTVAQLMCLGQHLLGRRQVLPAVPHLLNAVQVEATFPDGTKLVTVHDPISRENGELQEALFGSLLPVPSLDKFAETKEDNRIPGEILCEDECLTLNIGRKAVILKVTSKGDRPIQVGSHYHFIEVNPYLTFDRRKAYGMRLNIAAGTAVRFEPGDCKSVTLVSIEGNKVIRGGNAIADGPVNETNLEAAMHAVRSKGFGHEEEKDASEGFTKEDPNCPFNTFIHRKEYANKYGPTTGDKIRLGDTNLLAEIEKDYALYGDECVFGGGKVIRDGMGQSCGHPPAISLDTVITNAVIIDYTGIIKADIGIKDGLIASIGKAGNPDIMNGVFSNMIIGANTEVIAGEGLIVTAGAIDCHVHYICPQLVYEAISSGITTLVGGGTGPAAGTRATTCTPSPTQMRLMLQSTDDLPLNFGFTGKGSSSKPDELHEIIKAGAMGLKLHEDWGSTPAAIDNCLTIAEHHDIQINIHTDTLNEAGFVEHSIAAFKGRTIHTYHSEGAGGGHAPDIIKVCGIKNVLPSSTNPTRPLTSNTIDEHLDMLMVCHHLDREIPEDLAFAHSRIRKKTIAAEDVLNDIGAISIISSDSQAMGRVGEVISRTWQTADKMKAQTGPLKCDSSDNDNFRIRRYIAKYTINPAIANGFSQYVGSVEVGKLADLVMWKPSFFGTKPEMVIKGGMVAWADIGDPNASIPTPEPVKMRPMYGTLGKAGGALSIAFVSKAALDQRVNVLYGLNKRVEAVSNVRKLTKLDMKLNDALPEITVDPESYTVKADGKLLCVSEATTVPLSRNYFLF

Row | SMILES | MIC (Fusarium verticillioides [1]) [µg/mL] | zone of inhibition at 50 µg/mL (Fusarium oxysporum [2]) [mm] | MIC (Aspergillus niger [3]) [µg/mL] | zone of inhibition at 50 µg/mL (Aspergillus flavus [4]) [mm] | zone of inhibition at 50 µg/mL (Staphylococcus [5]) [mm] | zone of inhibition at 50 µg/mL (Fusarium verticillioides [6]) [mm] | zone of inhibition at 50 µg/mL (Xanthomonas oryzae [7]) [mm] | IC50 [8] [µM] | MIC (Aspergillus flavus [9]) [µg/mL] | IC50 (Urease) [µM] | zone of inhibition at 50 µg/mL (Aspergillus niger [10]) [mm] | zone of inhibition at 50 µg/mL (Escherichia coli [11]) [mm] | MIC (Staphylococcus [12]) [µg/mL] | MIC (Fusarium oxysporum [13]) [µg/mL] | MIC (Klebsiella pneumoniae) [µg/mL] | MIC (Xanthomonas oryzae [14]) [µg] | MIC (Escherichia coli [15]) [µg/mL] | IC50 [16] [µM]
1 | CC(C)[C@H](NC(=O)CNC(=O)[C@H](Cc1ccccc1)NC(=O)CNC(=S)Nc1ccc(F)cc1)C(=O)N1CCC[C@H]1C(=O)N1CCN(c2nsc3ccccc23)CC1 (X2-GFGVP-X1) | 9.75 (≈ 11.7 µM) | 35 | 9.75 (≈ 11.7 µM) | 36 | 35 | 36 | 34 | 72 | 10.2 (≈ 12.3 µM) | 33 | 35 | 35 | 9 (≈ 10.8 µM) | 11 (≈ 13.3 µM) | 8.5 (≈ 10.2 µM) | 7.5 | 9 (≈ 10.8 µM) | 42
2 | CC(C)[C@H](NC(=O)CNC(=O)Nc1ccccc1F)C(=O)NCC(=O)N[C@H](C(=O)N1CCC[C@H]1C(=O)N1CCN(c2nsc3ccccc23)CC1)C(C)C ({NH(2-F-phenyl)-CO}-GVGVP-X1) | 15.5 (≈ 20.2 µM) | 22 | 16.8 (≈ 21.9 µM) | 24 | 25 | 26 | 23 | 100 | 17.8 (≈ 23.2 µM) | 42 | 25 | 25 | 16.8 (≈ 21.9 µM) | 16.8 (≈ 21.9 µM) | 17 (≈ 22.2 µM) | – | 15.8 (≈ 20.6 µM) | 54
3 | CC(C)[C@H](NC(=O)CNC(=O)[C@H](Cc1ccccc1)NC(=O)CNC(=S)Nc1ccccc1F)C(=O)N1CCC[C@H]1C(=O)N1CCN(c2nsc3ccccc23)CC1 ({Thiocarbamoyl(N-2-FPh)}-GFGVP-X1) | 9.25 (≈ 11.1 µM) | 31 | 12.8 (≈ 15.4 µM) | 30 | 31 | 28 | 31 | 102 | 13 (≈ 15.7 µM) | 38 | 31 | 32 | 11.2 (≈ 13.6 µM) | 13 (≈ 15.7 µM) | 10.8 (≈ 13 µM) | 11 | 11 (≈ 13.3 µM) | 48
4 | CC(C)[C@H](NC(=O)CNC(=S)Nc1ccc(F)cc1)C(=O)NCC(=O)N[C@H](C(=O)N1CCC[C@H]1C(=O)N1CCN(c2nsc3ccccc23)CC1)C(C)C (X2-GVGVP-X1) | 11 (≈ 14.1 µM) | 35 | 10.5 (≈ 13.4 µM) | 34 | 31 | 35 | 29 | 76 | 12.8 (≈ 16.3 µM) | 35 | 35 | 32 | 10.8 (≈ 13.7 µM) | 13.2 (≈ 16.9 µM) | 10 (≈ 12.8 µM) | 9.5 | 10.2 (≈ 13.1 µM) | 34
5 | CC(C)[C@H](NC(=O)CNC(=O)[C@H](Cc1ccccc1)NC(=O)CNC(=O)Nc1ccccc1F)C(=O)N1CCC[C@H]1C(=O)N1CCN(c2nsc3ccccc23)CC1 ({NH(2-F-phenyl)-CO}-GFGVP-X1) | 10 (≈ 12.3 µM) | 29 | 14 (≈ 17.2 µM) | 28 | 29 | 26 | 28 | 110 | 14.2 (≈ 17.5 µM) | 41 | 29 | 30 | 12.2 (≈ 15 µM) | 14 (≈ 17.2 µM) | 12.2 (≈ 15 µM) | – | 12.8 (≈ 15.7 µM) | 53
